Where “and” joins values, the source holds several entries; their conditions need not be identical. Equal values may be shown once. Read-outs that look alike come from different tables or passages of the source. Where a SMILES comes first, the peptide text is derived from it. The star is where a group is joined. ClAc = O=C(CCl)*; NHOH = ON*
Key:
[1] = target: T1, rat PAM (Rattus norvegicus, UniProt P14925); assay: Bifunctional rat PAM inhibition; format: biochemical
T1 sequence (P14925 36-715 isoform P14925-2 limits assumed): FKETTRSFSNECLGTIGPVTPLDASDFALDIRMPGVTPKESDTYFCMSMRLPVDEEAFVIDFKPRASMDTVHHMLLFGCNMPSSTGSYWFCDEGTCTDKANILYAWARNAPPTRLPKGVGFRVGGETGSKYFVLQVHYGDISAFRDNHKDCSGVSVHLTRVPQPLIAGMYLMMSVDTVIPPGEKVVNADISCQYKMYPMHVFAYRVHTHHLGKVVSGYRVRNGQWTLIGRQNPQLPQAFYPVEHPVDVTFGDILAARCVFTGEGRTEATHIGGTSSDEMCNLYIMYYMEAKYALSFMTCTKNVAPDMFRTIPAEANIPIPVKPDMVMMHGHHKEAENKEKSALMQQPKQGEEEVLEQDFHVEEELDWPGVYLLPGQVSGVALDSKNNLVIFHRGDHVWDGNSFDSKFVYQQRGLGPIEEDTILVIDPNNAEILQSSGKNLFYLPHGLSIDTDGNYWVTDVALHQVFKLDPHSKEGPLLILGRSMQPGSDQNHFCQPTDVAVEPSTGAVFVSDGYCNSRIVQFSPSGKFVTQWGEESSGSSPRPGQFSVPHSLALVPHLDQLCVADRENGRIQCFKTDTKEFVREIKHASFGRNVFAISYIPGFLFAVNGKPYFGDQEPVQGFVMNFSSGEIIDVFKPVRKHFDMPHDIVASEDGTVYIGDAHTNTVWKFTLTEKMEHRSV

[2] = tested on: PHM; conditions: cited from earlier work; for Km: read-out: KM,app
[3] = target: T1, rat PAM; assay: Steady-state kinetics of rat bifunctional PAM substrates; conditions: for (V/K)app as percent of the corresponding glycine substrate: D-alanine substrate vs. corresponding glycine substrate; for (V/K)app / Km: O2 consumption, 5.0 mM ascorbate, pH 6.0, 37 °C; for Km: read-out: KM,app; for Rel. (V/K)app: relative to hippuric acid = 1.0
[4] = tested on: B. germanica PHM; assay: B. germanica PHM inhibition; format: biochemical, Blatella germanica; conditions: for RatKi,s/InsectKi,s: ratio rat PAM Ki,s to B. germanica PHM Ki,s; for Ki: read-out: Ki,s vs. B. germanica PHM, N-dansyl-Tyr-Val-Gly amidation
[5] = target: PAL activity of rat PAM (Rattus norvegicus, UniProt P14925); assay: Inhibition of PAL activity; format: biochemical; conditions: read-out: inhibition of PAL activity
Procedure, shortened: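 Recombinant type A rat medullary thyroid carcinoma PAM (1.5–3.0 μg) started reactions at 37.0 °C. Buffer: 100 mM MES/NaOH pH 6.0, 30 mM NaCl, 1% ethanol, 0.001% Triton X-100. Substrate: 2.0 mM (R,S)-α-hydroxyhippuric acid, with 0 or 750 μM test compound. No-enzyme blank included. TFA quench at 20 min. Glyoxylate measured spectrophotometrically against a standard curve.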

[6] = tested on: DU 145 cells; assay: Growth of human prostate DU 145 cells; format: cell-based; conditions: for antiproliferative concentration relative to Ki,s for PHM: DU 145 cells vs. in vitro Ki,s
Procedure, shortened: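 DU 145 cells in EMEM (Earle's salts, 2 mM glutamine, 1.0 mM pyruvate, 0.1 mM amino acids, 10% FBS, penicillin/streptomycin). Grown to 80% confluency, trypsinized, seeded at 50,000 cells/well, adhered 24 h. Medium then replaced with or without test compound; 10 μM 4-HPR as positive control. Counted at 8, 24, 48, 72, 96 h: PBS wash, trypsin/EDTA detachment, Trypan blue, hemacytometer viable/non-viable count.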

[7] = Ki,s, rat PAM, absence of DMSO, competitive inhibition assumed

## CCCCCCCCCCCC(=S)SCC(=O)O [compound 55, S-(Thiolauroyl)thioglycolic acid]
[1]; [7]
  Ki: 0.54 ± 0.05 µM

## O=C(N[C@H](CO)C(=O)O)c1ccccc1 [compound 76, N-(Benzoyl)-D-serine]
[1]; [7]
  Ki: 1500 µM

## O=C(O)CNC(=O)c1ccccc1O [salicylurate]
[2]; ref 23b
  Km: 860 µM

## C[C@@H](NC(=O)c1ccccc1)C(=O)O [compound 52, Benzoyl-D-alanine]
[3]
  (V/K)app as percent of the corresponding glycine substrate: 0.05–0.3%

## O=C(O)CSc1ccccc1 [compound 72, S-Phenylmercaptoacetic Acid]
[4]
  RatKi,s/InsectKi,s: 6.9
  Ki: 56 ± 6 µM
[1]; [7]
  Ki: 380 ± 40 µM

## O=C(O)CONC(=O)c1ccccc1 [compound 73, O-Benzamidoglycolic acid]
[1]; [7]
  Ki: 1000 µM

## 2-Propylmercaptoacetylglycine [compound 29]
[3]
  (V/K)app: (8.2 ± 0.3) × 10^3 M^−1 s^−1
  Km: 220 ± 10 µM
  Rel. (V/K)app: 1.3

## CC(NC(=S)c1ccccc1)C(=O)O (stereo not drawn) [compound 59, N-(Thiobenzoyl)-(D,L)-alanine]
[1]; [7]
  Ki: 7.2 ± 0.9 µM

## O=C(O)CSC(=S)CCc1ccccc1 [compound 62, S-(3-Phenylthiopropionyl)thioglycolic acid]
[4]
  RatKi,s/InsectKi,s: 11
  Ki: 0.87 ± 0.11 µM
[1]; Ki,s, rat PAM, […] DMSO
  Ki: 30 µM
[1]; [7]
  Ki: 9.4 ± 0.8 µM

## O=C(O)CNC(=O)CNC(=O)CCl [compound 34, Chloroacetyl-Gly-Gly] (ClAc-Gly-Gly-OH)
[3]
  (V/K)app: (2.1± 0.1) × 10^4 M^−1 s^−1
  Km: 420 ± 30 µM

## 3-Indolylacetylglycine [compound 24]
[3]
  (V/K)app: (2.5 ± 0.1) × 10^3 M^−1 s^−1

## O=C(NO)c1ccccc1O [compound 71, Salicylhydroxamic acid]
[1]; [7]
  Ki: 300 ± 20 µM

## O=C(O)CSC(=S)Nc1ccccc1 [compound 61, S-(Phenylthiocarbamoyl)thioglycolic acid]
[4]
  RatKi,s/InsectKi,s: 1.6
  Ki: 5.4 ± 0.3 µM
[5]
  inhibition at 750 µM: ~40%
[1]; [7]
  Ki: 8.6 ± 1.4 µM

## N[C@@H](CCC(=O)N[C@@H](CS)C(=O)NCC(=O)O)C(=O)O [glutathione]
[2]
  Km: 130 µM

## methyl ester of N-dansyl-Tyr-Val-Gly
[2]; read-out: Ki,s, ref 20a
  Ki: 54 µM

## CC(SC(=S)c1ccccc1)C(=O)O (racemic) [compound 66, S-(Thiobenzoyl)-(R,S)-thiolactic acid]
[1]; [7]
  Ki: 58 ± 9 µM

## Cc1ccc(C(=S)SCC(=O)O)cc1 [compound 57, S-(4-Methylthiobenzoyl)thioglycolic acid]
[4]
  RatKi,s/InsectKi,s: 0.25
  Ki: 14 ± 1 µM
[6]
  antiproliferative concentration relative to Ki,s for PHM: 60–300 fold
[1]; [7]
  Ki: 3.5 ± 0.4 µM

## O=C(NCP(=O)(O)O)c1cccnc1 [compound 80, (Nicotinamidomethyl)phosphonic acid]
[1]
  Ki: > 75000 µM
[1]; 28 mM compound, 200 μM N-octanoylglycine as substrate
  inhibition of PHM (O2 consumption): no inhibition

## O=C(NCC[C@H](O)C(=O)O)OCc1ccccc1 [compound 75, (S)-N-CBZ-4-amino-2-hydroxybutyric acid]
[1]; [7]
  Ki: 1400 µM

## O=C(O)CNC(=O)CCCCCCCc1ccccc1 [compound 46, 8-Phenyloctanoylglycine]
[3]
  (V/K)app lower than that of 6-phenylhexanoylglycine 50: ~ 2.5 fold

## O=C(O)CSC(=S)c1ccccc1 [compound 64, S-(Thiobenzoyl)thioglycolic acid]
[4]
  Ki: 92 ± 10 µM
[1]; Ki,s, rat PAM, […] DMSO
  Ki: 49 µM
[1]; [7]
  Ki: 39 ± 5 µM

## O=C(O)CCSC(=S)Nc1ccccc1 [compound 56, S-(Phenylthiocarbamoyl)-3-mercaptopropionic acid]
[4]
  RatKi,s/InsectKi,s: 0.47
  Ki: 5.5 ± 0.8 µM
[1]; [7]
  Ki: 2.6 ± 0.7 µM

## NCC(=O)NNC(=O)OCc1ccccc1 [compound 78, (CBZ-hydrazido)glycine]
[1]; [7]
  Ki: 7900 µM

## 2-Pyridylmercaptoacetylglycine [compound 47]
[3]
  (V/K)app: (8.3 ± 0.7) × 10^4 M^−1 s^−1
  Km: 36 ± 4 µM
  Rel. (V/K)app: 13

## O=C(NC(CSC(=O)c1ccccc1)C(=O)O)c1ccccc1 (stereo in doubt) [compound 68, N,S-Dibenzoyl-L-cysteine]
[1]; [7]
  Ki: 69 ± 7 µM

## CC(=O)N[C@H](C)C(=O)O [compound 51, Acetyl-D-alanine]
[3]
  (V/K)app as percent of the corresponding glycine substrate: 0.05–0.3%

## CCOC(=O)CSC(=S)c1ccc(C)cc1 [compound 70, S-(4-Methylthiobenzoyl)thioglycolic acid ethyl ester]
[1]; [7]
  Ki: 110 ± 10 µM

## O=C(O)CNC(=O)CCCCCc1ccccc1 [compound 50, 6-Phenylhexanoylglycine]
[3]
  increase of (V/K)app over hippurate 1: ~ 30 fold
  ratio of (V/K)app to that of 3-(2-furyl)acryloylglycine 26: about 70

## CC(C#N)(CCC(=O)O)SC(=S)c1ccccc1 (stereo not drawn) [compound 58, S-(Thiobenzoyl)-4-mercapto-4-cyanopentanoic acid]
[1]; [7]
  Ki: 5.7 ± 0.4 µM

## C[C@@H](NC(=O)OCc1ccccc1)C(=O)O [compound 53, CBZ-D-alanine]
[3]
  (V/K)app as percent of the corresponding glycine substrate: 0.05–0.3%

## CC(C)C[C@H](NC(=O)[C@@H]1CCCN1)C(=O)NCC(=O)NO [compound 74, Pro-Leu-Gly hydroxamic acid] (H-Pro-Leu-Gly-{NHOH})
[1]; [7]
  Ki: 1000 µM

## O=C(O)CNC(=S)Nc1ccccc1 [compound 69, N-Phenylthiohydantoic acid]
[1]; Ki,s, rat PAM, […] DMSO
  Ki: 110 ± 20 µM

## O=C(O)COC(=O)Nc1ccccc1 [compound 65, O-(Phenylcarbamoyl)glycolic acid]
[1]; [7]
  Ki: 54 ± 4 µM

## CC1=C(/C=C/C(C)=C/C=C/C(C)=C/C(=O)Nc2ccc(O)cc2)C(C)(C)CCC1 [4-HPR, N-(4-hydroxyphenyl) retinamide, reference compound]
[6]; DU 145 cells, 10 μM, 48 hr
  effect on cell growth (positive control): completely eliminates cell growth

## O=C(O)CNCc1ccccc1 [compound 79, N-Benzylglycine]
[1]; [7]
  Ki: 18000 µM

## O=C(O)CSC(=S)Cc1ccccc1 [compound 60, S-(2-Phenylthioacetyl)thioglycolic acid]
[4]
  RatKi,s/InsectKi,s: 2.1
  Ki: 3.6 ± 0.6 µM
[6]
  antiproliferative concentration relative to Ki,s for PHM: ~ 60 fold and 60–300 fold
[6]; DU 145 cells, Fig. 2
  concentration showing significant anti-proliferative effects: > 500 µM
[1]; Ki,s, rat PAM, […] DMSO
  Ki: 13 µM
[1]; [7]
  Ki: 7.9 ± 2.8 µM

Reference: article PMC2668526 (Bioorganic & medicinal chemistry, 2008)
